Measured values taken from publication PMC10546156 (Journal for Immunotherapy of Cancer, 2023).

Each substance was assayed on HLA-typed donor PBMC, CD8 T cells (assay: Immunogenicity assessment: tetramer/dextramer staining of donor T cells). Settings: two C*07:01 healthy donor buffy coats, prior to or after sequential dextramer enrichment.
Assay type: cell-based, human
Method in brief: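 Dextramers were assembled from UV-exchange MHC monomers. 1–3×10^8 PBMC were treated with 50 nM dasatinib plus FcR block (30 min, 37°C), then with 10 µg/mL dextramer pool (1 h, 4°C), and bead-enriched sequentially over two columns. Enriched cells were either surface-stained for flow cytometry with the whole sample acquired, or expanded 10–14 days (irradiated allogeneic feeders, anti-CD3/28, IL-2 300 IU/mL, IL-7/IL-15 5 ng/mL) before re-enrichment.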
With _FRRS(ph)PTKSSL_ [pRBM14] the “C*07:01 PP-CTL responses by dextramer pool” value (from here on “C*07:01 PP-CTL responses”) was “could not detect responses”. For _HRYS(ph)TPHAF_ [pRAF1], the “C*07:01 PP-CTL responses” value was “could not detect responses”. _KRAS(ph)FAKSV_ [pWNK] was tested, and the “C*07:01 PP-CTL responses” value was “could not detect responses”. In the case of _KRAS(ph)GQAFEL_ [pSTMN], the “C*07:01 PP-CTL responses” value is reported as “could not detect responses”. With _RRFS(ph)GTAVY_ [pZNF518A] the “C*07:01 PP-CTL responses” value was “could not detect responses”. For _RRPS(ph)LLSEF_ [pNCOR], the “C*07:01 PP-CTL responses” value was “could not detect responses”. With _RRYS(ph)DPPTY_ [pMYO9B] the “C*07:01 PP-CTL responses” value was “could not detect responses”.
